Experimental data from ChEMBL document CHEMBL4477183, “Antimicrobial Peptide from the Wild Bee Hylaeus signatus Venom and Its Analogues: Structure-Activity Study and Synergistic Effect with Antibiotics” (J Nat Prod, 2016).
≈ marks a conversion by molar mass, not a printed value. Non-standard residues stand in square brackets, D forms with d. Residues, ends and D or L forms follow the SMILES beside them.

Key:
Staphylococcus aureus [1] = test: Antimicrobial activity against Staphylococcus aureus clinical isolates from university hospital in Motol assessed as reduction in bacterial growth after 20 hrs by drop diffusion test; type: functional
Escherichia coli = test: Antimicrobial activity against Escherichia coli assessed as reduction in bacterial growth after 20 hrs by […]; type: functional
Summary of the method: (§1)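 Broth microdilution in LB (YPG for C. albicans) with 2-fold serial dilutions, final 0.1–100 μM. Mid-log cells grown 3–5 h at 37 °C were added at about 5 × 10^5 cfu/mL, then incubated 20 h at 37 °C with shaking. A540 was read every 15 min to build growth curves. Medium with cells served as growth control; at least three runs in duplicate.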

Pseudomonas aeruginosa [2] = test: Antimicrobial activity against Pseudomonas aeruginosa 5482 assessed as reduction in bacterial growth after 20 hrs […]; type: functional; conditions: Pseudomonas aeruginosa, 5482, 20 h; summary of the method: as §1
Pseudomonas aeruginosa [3] = test: Antimicrobial activity against Pseudomonas aeruginosa clinical isolates assessed as reduction in bacterial growth after 20 hrs by […]; type: functional; summary of the method: as §1
[4] = Hemolytic activity in human type RBC after 1 hr; type: ADME, cell-based, Erythrocyte; conditions: red blood cells (erythrocytes), read-out: LC50
Summary of the method: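 Peptides at 2.5–400 μM were incubated with a 4% suspension of human erythrocytes in physiological solution for 1 h at 37 °C, then centrifuged at 250g for 5 min; supernatant A540 was read. Saline-treated cells gave 0% lysis and 0.2% Triton X-100 gave 100%. LC50 is the concentration lysing 50% of cells; duplicates in at least two independent experiments.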

Candida albicans = test: Antifungal activity against Candida albicans assessed as reduction in fungal growth after 20 hrs by […]; type: functional; summary of the method: as §1
Micrococcus luteus = test: Antimicrobial activity against Micrococcus luteus assessed as reduction in bacterial growth after 20 hrs by […]; type: functional; summary of the method: as §1
Bacillus subtilis = test: Antimicrobial activity against Bacillus subtilis assessed as reduction in bacterial growth after 20 hrs by […]; type: functional; summary of the method: as §1
Staphylococcus aureus [5] = test: Antimicrobial activity against Staphylococcus aureus clinical isolates assessed as FIC index in presence of amoxicillin after 20 hrs by drop diffusion test; type: functional
Pseudomonas aeruginosa [6] = test: Antimicrobial activity against Pseudomonas aeruginosa clinical isolates assessed as FIC index in presence of tetracycline after 20 hrs by drop diffusion test; type: functional
Pseudomonas aeruginosa [7] = test: Antimicrobial activity against Pseudomonas aeruginosa clinical isolates assessed as FIC index in presence of rifampicin after 20 hrs by drop diffusion test; type: functional
Staphylococcus aureus [8] = test: Antimicrobial activity against Staphylococcus aureus 6271 assessed as reduction in bacterial growth after 20 hrs by broth microdilution assay; conditions: Staphylococcus aureus, 6271, 20 h
[9] = system: Staphylococcus epidermidis; test: Antimicrobial activity against Staphylococcus epidermidis assessed as reduction in bacterial growth after 20 hrs by broth microdilution assay
Staphylococcus aureus [10] = test: Antimicrobial activity against Staphylococcus aureus clinical isolates from Liberec regional hospital assessed as reduction in bacterial growth after 20 hrs by broth microdilution assay

Molecule	MIC (Staphylococcus aureus [1]) [µM]	MIC (Escherichia coli) [µM]	MIC (Pseudomonas aeruginosa [2]) [µM]	MIC (Pseudomonas aeruginosa [3]) [µM]	HC50 at 1 h [4] [µM]	MIC (Candida albicans) [µM]	MIC (Micrococcus luteus) [µM]	MIC (Bacillus subtilis) [µM]	fractional inhibitory concentration index (FICI) (Staphylococcus aureus [5])	fractional inhibitory concentration index (FICI) (Pseudomonas aeruginosa [6])	fractional inhibitory concentration index (FICI) (Pseudomonas aeruginosa [7])	MIC (Staphylococcus aureus [8]) [µM]	MIC [9] [µM]	MIC (Staphylococcus aureus [10]) [µM]
CC[C@@H](C)[C@@H](NC(=O)CN)C(=O)N[C@H](CC(C)C)C(=O)N[C@H](CO)C(=O)N[C@H](CO)C(=O)N[C@H](CC(C)C)C(=O)N[C@H](CC(C)C)C(=O)N[C@H](CCCCN)C(=O)N[C@H](CCCCN)C(=O)N[C@H](CC(C)C)C(=O)N[C@H](CCCCN)C(=O)N[C@H](CCCCN)C(=O)N[C@@H](C(=O)N[C@@H](C(=O)N[C@H](C)C(=O)N[C@H](CCCCN)C(N)=O)[C@H](C)CC)[C@H](C)CC (H-G[dI][dL][dS][dS][dL][dL][dK][dK][dL][dK][dK][dI][dI][dA][dK]-NH2)	6.3 (≈ 11 µg/mL)	4.5 (≈ 7.89 µg/mL)	4.5 (≈ 7.89 µg/mL)	9.7 (≈ 17 µg/mL)	333	9 (≈ 15.8 µg/mL)	≤ 3	≤ 7	0.63	0.75	0.3	5.7 (≈ 9.99 µg/mL)	3.2 (≈ 5.61 µg/mL)	2.6 (≈ 4.56 µg/mL)
CC[C@@H](C)[C@@H](NC(=O)CN)C(=O)N[C@H](CC(C)C)C(=O)N[C@H](CO)C(=O)N[C@H](CO)C(=O)N[C@H](CC(C)C)C(=O)N[C@H](Cc1c[nH]c2ccccc12)C(=O)N[C@H](CCCCN)C(=O)N[C@H](CCCCN)C(=O)N[C@H](CC(C)C)C(=O)N[C@H](CCCCN)C(=O)N[C@H](CCCCN)C(=O)N[C@@H](C(=O)N[C@@H](C(=O)N[C@H](C)C(=O)N[C@H](CCCCN)C(N)=O)[C@H](C)CC)[C@H](C)CC (H-G[dI][dL][dS][dS][dL][dW][dK][dK][dL][dK][dK][dI][dI][dA][dK]-NH2)	3.2 (≈ 5.84 µg/mL)	5 (≈ 9.13 µg/mL)	6.7 (≈ 12.2 µg/mL)	8.8 (≈ 16.1 µg/mL)	191	8 (≈ 14.6 µg/mL)	≤ 3	≤ 7	0.73	0.58	0.29	6.3 (≈ 11.5 µg/mL)	1.7 (≈ 3.1 µg/mL)	2.9 (≈ 5.29 µg/mL)
CC[C@@H](C)[C@@H](NC(=O)CN)C(=O)N[C@H](CCSC)C(=O)N[C@H](CO)C(=O)N[C@H](CO)C(=O)N[C@H](CC(C)C)C(=O)N[C@H](CCSC)C(=O)N[C@H](CCCCN)C(=O)N[C@H](CCCCN)C(=O)N[C@H](CC(C)C)C(=O)N[C@H](CCCCN)C(=O)N[C@H](CCCCN)C(=O)N[C@@H](C(=O)N[C@@H](C(=O)N[C@H](C)C(=O)N[C@H](CCCCN)C(N)=O)[C@H](C)CC)[C@H](C)CC (H-G[dI][dM][dS][dS][dL][dM][dK][dK][dL][dK][dK][dI][dI][dA][dK]-NH2)	16 (≈ 28.6 µg/mL)	6.3 (≈ 11.3 µg/mL)	3.2 (≈ 5.72 µg/mL)	8.5 (≈ 15.2 µg/mL)	> 400	8 (≈ 14.3 µg/mL)	≤ 3	≤ 7	0.54	0.67	0.32	13 (≈ 23.2 µg/mL)	2.2 (≈ 3.93 µg/mL)	7 (≈ 12.5 µg/mL)
CC1(C)S[C@@H]2[C@H](NC(=O)[C@H](N)c3ccc(O)cc3)C(=O)N2[C@H]1C(=O)O [AMOXICILLIN]	3.5 (≈ 1.28 µg/mL)	2.7 (≈ 0.987 µg/mL)	> 100	> 100	–	–	–	–	–	–	–	17 (≈ 6.21 µg/mL)	35 (≈ 12.8 µg/mL)	35 (≈ 12.8 µg/mL)
H-GILSSLLKKLKKIIAK-NH2	5	8	5	7.5	284	10	≤ 3	≤ 7	0.69	0.54	0.39	16	1.8	3.8
H-GILSSLLKKLKKWIAK-NH2	4	4	8	21	115	16	≤ 3	≤ 7	0.56	0.63	0.27	8	1.6	2.6
H-GILSSLLKKWKKIIAK-NH2	20	7.5	5	7.1	> 400	11	≤ 3	≤ 7	0.44	0.58	0.42	20	2.7	7.8
H-GILSSLWKKPKKIIAK-NH2	> 100	> 100	98	> 100	> 400	> 100	5.8	49	–	–	–	> 100	> 100	> 100
